Screens deposited in PubChem BioAssay by several laboratories.
UPR CHOP act: activators of apoptotic arm of unfolded protein response (CHOP). CHO-CHOP luciferase reporter, UPR activation, luminescence; percent of tunicamycin response over DMSO baseline. activation, % at 10 µM. 330,000 tested, 0.34% active. AID 449763;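 active means at 10 µM dose, activation of 40% or more, normalized to positive control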;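 further: 100% = tunicamycin at 10 µg/mL and 0% = DMSO alone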
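System: CHO-CHOP luciferase reporter cell line; amount: 500 cells/well; buffer or medium: F12 medium containing 10% fetal bovine serum; incubation: 6 h compound exposure at 37 °C after overnight seeding; measured by: luciferase luminescence after 10 min with Steady-Glo reagent; evaluation: % reporter activation, DMSO baseline versus tunicamycin full activation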
Beta cell apopt: beta cell apoptosis inhibition; INS-1E cytokine-induced death, ATP luminescence, 48 h; percent of positive-control rescue, neutral wells zero; protection from apoptosis, % (no concentration beside the values); 300,000 tested, 0.8% active; AID 435005;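 active means Every replicate reaches about 75%, or at least half do and their mean reaches it too, limit read from the data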;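 further: 0% = cytokine-treated negative control wells and 100% = positive control rescue; higher means more ATP so stronger rescue from cytokine killing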
SKKanGAS inh: blocks kanamycin growth of S. pyogenes SKKanGAS strain. BacTiter-Glo, 6 h. inhibition, % at 7.5 µM. 300,000 tested, 1.3% active. AID 1662;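 active means mean replicate score, as percent of positive control median, at least 50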;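 further: strain carries kanamycin resistance gene driven by streptokinase promoter and grows in 40 µg/ml kanamycin; loss of luminescence reflects streptokinase promoter inhibition or plain growth inhibition; 0% = median of DMSO wells and 100% = positive control at its reference dose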
UPR XBP1 act: adaptive UPR (XBP1) activation | activation, % at 20 µM | CHO-XBP1 luciferase reporter, IRE1-XBP1 UPR activation, luminescence; percent of tunicamycin response, DMSO as zero | 330,000 tested, 0.33% active | AID 463104;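 active means versus positive control, 20 µM dose yields 30% or more activation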;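 further: 100% = tunicamycin at 10 µg/mL and 0% = DMSO only wells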
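assay system = CHO-XBP1 luciferase reporter cells | amount = 1000 cells/well | buffer or medium = F12 plus 10% FBS | compound dosing = single point, 20 µM final compound, 1% DMSO | incubation = 16-18 h cell attachment at 37 °C, then 6 h compound exposure | detection = Steady-Glo luminescence read | controls = tunicamycin 10 µg/mL and vehicle-only wells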
CSC inhib: blocks cancer stem cells; cancer stem cell-like cells viability, luminescence; inhibition, % at 7.5 µM; 300,000 tested, 1.1% active; AID 2717; in the data active means inhibition above about 75%; tested in HMLE shEcad cells
Mdm2-MdmX inh: human Mdm2/MdmX binding inhibition; SaOS-2 split-luciferase Mdm2/MdmX complementation, luminescence; inhibition, % at 8 µM; 330,000 tested, 3% active; AID 485346;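 active means inhibition of at least 50% at 8 µM in the primary screen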
Target sequence (O15151 whole entry, looked up): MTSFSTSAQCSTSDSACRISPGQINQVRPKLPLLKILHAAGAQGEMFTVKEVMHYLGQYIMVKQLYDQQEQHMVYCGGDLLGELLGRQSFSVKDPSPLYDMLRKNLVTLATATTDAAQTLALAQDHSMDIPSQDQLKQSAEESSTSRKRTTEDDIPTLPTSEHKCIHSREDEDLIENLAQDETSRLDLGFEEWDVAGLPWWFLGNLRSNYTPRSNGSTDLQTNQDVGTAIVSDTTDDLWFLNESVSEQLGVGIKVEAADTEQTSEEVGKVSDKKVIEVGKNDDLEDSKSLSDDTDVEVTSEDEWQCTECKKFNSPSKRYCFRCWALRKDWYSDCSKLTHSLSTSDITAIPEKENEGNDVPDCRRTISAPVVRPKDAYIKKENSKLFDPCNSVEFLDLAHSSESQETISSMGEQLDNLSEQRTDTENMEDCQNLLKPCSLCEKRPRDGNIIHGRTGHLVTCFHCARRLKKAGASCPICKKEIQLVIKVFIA
Target sequence (Q00987 whole entry, looked up): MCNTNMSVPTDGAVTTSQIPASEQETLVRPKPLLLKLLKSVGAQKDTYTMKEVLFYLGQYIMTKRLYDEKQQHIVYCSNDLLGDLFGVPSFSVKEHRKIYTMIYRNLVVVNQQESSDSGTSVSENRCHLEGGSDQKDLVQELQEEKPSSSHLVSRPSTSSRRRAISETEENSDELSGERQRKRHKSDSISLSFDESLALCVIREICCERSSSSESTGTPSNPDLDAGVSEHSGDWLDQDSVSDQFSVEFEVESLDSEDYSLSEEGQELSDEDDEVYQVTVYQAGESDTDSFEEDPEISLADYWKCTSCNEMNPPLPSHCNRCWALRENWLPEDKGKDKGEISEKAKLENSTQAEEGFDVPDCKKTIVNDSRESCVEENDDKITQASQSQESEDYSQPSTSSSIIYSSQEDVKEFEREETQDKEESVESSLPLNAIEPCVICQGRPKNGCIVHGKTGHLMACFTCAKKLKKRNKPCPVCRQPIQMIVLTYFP
* hit, by the source's call; ? = inconclusive; / = no result given. Rows were chosen to be rich in hits. Some 4.8% of all compounds tested hit in one or more screens of this group.

SMILES	UPR CHOP act	Beta cell apopt	SKKanGAS inh	UPR XBP1 act	CSC inhib	Mdm2-MdmX inh
O=C(N/N=C/c1ccc(O)cc1O)/C(=C/c1ccccc1)CCO	3	85*	29	0	97*	48
Cc1nc(NC(=O)CSc2nnc(-c3ccc4c(c3)OCO4)o2)c(Cl)cc1Cl	1	6	2	0	6	11
Cc1ccc(S(=O)(=O)NCCC(=O)NCCc2ccc(S(N)(=O)=O)cc2)cc1C	0	3	/	-2	-10	3
Cc1ccc2[nH]c(C(=O)NCCN3CCCC3)cc2c1	0	/	-6	2	1	-13
COc1ccc(C(=O)c2sc3nc(-c4ccccc4)ccc3c2N)cc1	0	-2	/	-3	41	-11
COCCCn1c(SCc2cccc(C(F)(F)F)c2)nc2cc(OC)c(OC)cc2c1=N	-1	7	14	1	83*	38
C=CCn1c(SC(C)CC)nc(O)cc1=O (stereo not given)	-1	-3	52*	5	-1	12
Cc1onc(-c2ccccc2)c1C(=O)N/N=C/c1c(F)cccc1Cl	0	-7	-2	-4	10	8
Nc1nc(CN2CCN(c3ccc(F)cc3)CC2)nc(N2CCCc3ccccc32)n1	-2	6	84*	-2	-9	14
CCOC(=O)Nc1ccc2nc(Sc3ccc(Cl)cc3)sc2c1	0	20	24	0	85*	47
O=[N+]([O-])c1ccc(N2CCN(C(=S)NCc3ccc(Cl)cc3)CC2)cc1	1	96*	22	-2	6	21
CS(=O)(=O)c1ccc([C@@H](O)[C@@H](CO)NC(=O)C(Cl)Cl)cc1	-1	22	108*	-5	-16	13
COc1ccc(CN(C)CC(=O)Nc2ccccc2C(F)(F)F)c(OC)c1	-1	2	-2	0	-5	-20
O=C(CCC(=O)N1CCN(c2ccc(O)cc2)CC1)c1cccs1	2	7	-2	-3	22	-36
CC(=O)NC1=C(C#N)C(c2ccccc2)c2c(ccc3ccccc23)O1 (stereo not given)	0	-5	13	-3	78*	29
CC(C)N(C(=O)CSc1nc2ccccc2n1-c1ccccc1)C(C)C	-2	-5	-12	1	78*	17
O=C(Nc1cccc(-c2cc3ccccc3oc2=O)c1)c1ccc(Br)o1	0	5	9	-1	-10	4
Cc1ccc(C(=O)CSC2=C(C#N)C(c3ccco3)C3=C(CC(C)(C)CC3=O)N2)cc1 (stereo not given)	2	7	25	-1	97*	22
Cc1ccc2cc(CCNS(=O)(=O)c3ccc(Br)cc3)c(=O)[nH]c2c1C	-1	6	-7	-4	/	17
CCOc1ccc(CCNC(=O)c2ccc3nc(N4CCOCC4)sc3c2)cc1OCC	1	5	-15	-1	-9	23
Clc1ccccc1C(c1ccccc1)(c1ccccc1)n1ccnc1	12	25	50*	-5	29	22
O=C(CSc1nnc(NC(=O)c2ccccc2[N+](=O)[O-])s1)NC1CCCC1	1	2	51*	4	-9	-17
S=C1Nc2ccccc2Sc2ccc(Cl)cc21	1	-6	69*	0	-14	35
CCCCCCCCC(=O)N/N=C/c1ccccn1	1	0	-9	-3	20	9
O=c1cc(-c2ccccc2Cl)oc2cccc(O)c12	3	1	18	8	-4	9
SMILES	UPR CHOP act	Beta cell apopt	SKKanGAS inh	UPR XBP1 act	CSC inhib	Mdm2-MdmX inh
O=C(NCc1ccc(F)cc1)c1ccc(CS(=O)Cc2ccccc2Cl)o1 (stereo not given)	-2	12	-1	-2	-2	25
O=C(N/N=C/c1ccc(Cl)cc1Cl)c1ccncc1	2	2	-1	0	-18	-3
COc1ccc(NC(=O)/C(=C\c2ccco2)NC(=O)c2ccco2)cc1	0	-7	3	-3	-16	6
COc1ccc2c(c1)c(CC(=O)Nc1cccc(S(N)(=O)=O)c1)c(C)n2C(=O)c1ccc(Cl)cc1	-1	7	86*	-4	38	27
O=C(CN1CCOCC1)NCc1cc([N+](=O)[O-])ccc1O	2	-2	0	-3	-5	12
O=C(NNC1=Nc2cccc3cccc1c23)c1ccc(Br)cc1	/	60	114*	/	21	/
O=C(Nc1cccc(-c2ccc(N3CCOCC3)nn2)c1)c1ccccc1Cl	4	-3	50*	2	/	-51
COc1ccc(-c2cc(C(=O)Nc3cccnc3Cl)no2)cc1OC	2	-2	1	-2	6	-5
CCCC(=O)NC(c1cccs1)c1cc([N+](=O)[O-])c2cccnc2c1O (stereo not given)	/	61	86*	/	106*	/
Oc1ccccc1-n1c(-c2ccccc2)ccc1-c1ccccc1	1	-8	9	4	?	47
CCOC(=O)c1c(C)[nH]c(C(=O)C(C)OC(=O)c2cccc(OCc3c(C)noc3C)c2)c1C (stereo not given)	2	32	50*	-1	7	41
Cc1ccc(NNC(=O)c2cc(C(C)(C)C)nn2Cc2ccccc2)cc1	0	7	60*	-3	93*	17
O=C(CSc1ccccn1)N/N=C/c1cc([N+](=O)[O-])ccc1O	-1	2	115*	-1	6	5
COc1ccc(C#Cc2ccc3c(=O)c4ccccc4n(C)c3c2)cc1	1	2	76*	-2	40	8
CCOC(=O)N1CCN(S(=O)(=O)c2ccc(C(=O)NNc3nc4ccc(Cl)cc4s3)cc2)CC1	-1	82*	5	-1	104*	34
CCc1ccc(OCc2n[nH]c(=S)n2Cc2ccccc2)cc1	0	6	2	-1	2	-39
Cc1c(Br)cnn1C(C)C(=O)N1CCN(c2ccc(F)cc2)CC1 (stereo not given)	-1	-1	/	-2	/	3
CC(NC(=O)C1CCC(C(=O)NC(C)c2ccccc2)CC1)c1ccccc1 (stereo not given)	1	238*	2	0	110*	6
O=C(NC(=S)NNC(=O)c1cnccn1)c1ccc(F)cc1	1	79*	29	1	61	45
COc1cccc(O)c1CN1CCC(C(=O)Nc2ccc(Oc3cccnc3)cc2)CC1	-1	2	1	-6	6	12
O=C(Nc1nnc(SCc2ccc(F)cc2)s1)c1cccnc1Cl	1	-5	12	-2	6	31
COC(=O)COc1ccc(NS(=O)(=O)c2cccc([N+](=O)[O-])c2)cc1	0	-4	5	-5	1	8
O=C(c1cccs1)N1N=C(c2ccccc2)CC1c1ccccc1 (stereo not given)	-1	19	57*	3	25	12
